The results in this text go back to ChEMBL document CHEMBL3808369, “Identification of Cyproheptadine as an Inhibitor of SET Domain Containing Lysine Methyltransferase 7/9 (Set7/9) That Regulates Estrogen-Dependent Transcription” (J Med Chem, 2016).

Molecules are shown by their SMILES. Active and inactive are the calls of the source. No cut-off for these calls is given here. A value given as a limit tells only on which side of the number the result lay.

Experiment [1] addresses T1, Histone-lysine N-methyltransferase SETD7 (Homo sapiens, UniProt Q8WTS6).
T1 sequence (Q8WTS6 whole entry): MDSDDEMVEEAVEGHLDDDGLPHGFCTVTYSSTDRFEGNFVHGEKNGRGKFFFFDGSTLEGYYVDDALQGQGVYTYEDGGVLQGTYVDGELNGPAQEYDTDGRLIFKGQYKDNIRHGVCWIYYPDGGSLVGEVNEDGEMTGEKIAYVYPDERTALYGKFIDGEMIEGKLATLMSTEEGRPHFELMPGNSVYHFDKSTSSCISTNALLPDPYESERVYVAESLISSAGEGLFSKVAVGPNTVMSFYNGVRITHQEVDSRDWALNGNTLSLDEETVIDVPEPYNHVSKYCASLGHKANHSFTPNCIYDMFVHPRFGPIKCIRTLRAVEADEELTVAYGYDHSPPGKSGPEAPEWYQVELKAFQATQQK
Put plainly: Inhibition of recombinant Set7/9 (unknown origin) expressed in Escherichia coli BL21 (DE3) using biotinylated histone H3-derived peptide/SAM as substrate by alphaLISA. For orientation: Bead proximity is the source of the signal in Alpha formats.

The target in experiment [2] is T2, Histone-lysine N-methyltransferase SETD7 (Homo sapiens) (UniProt Q8WTS6).
T2 sequence (whole entry): T1 sequence (Q8WTS6 whole entry)
The experiment in a line: Inhibition of Set7/9 in human MCF7 cells assessed as suppression of beta-estradiol-induced ERE promoter activation at 3 to 10 uM preincubated for 18 hrs followed by beta-estradiol addition measured after 24 hrs by luciferase reporter gene assay. The experiment is classed as cell-based. The procedure, abridged:
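MCF7 cells were switched to estrogen-free medium (phenol red-free RPMI, 10% charcoal-stripped FBS) for 3 days, then transfected with pGL4-3×ERE-TA2 and hRuc-TK. After 6 h, compound was added. After 18 h more, cells received ± 10 nM β-estradiol for 24 h. Dual-luciferase readout: firefly normalized to Renilla, given as fold over unstimulated cells. Four independent assays, SD.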
Background: In a reporter assay the amount or activity of a reporter protein is the signal.

Experiment [3] has as its target T2, Histone-lysine N-methyltransferase SETD7 (Homo sapiens). Put plainly: Inhibition of Set7/9 in human MCF7 cells assessed as suppression of beta-estradiol-induced pS2 mRNA expression at 3 to 10 uM preincubated for 18 hrs followed by beta-estradiol addition measured after 24 hrs by RT-PCR analysis. Particulars: in the assay text read “preincubated for 24 hrs” for “preincubated for 18 hrs”. In kind it is cell-based. An outline of the steps:
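MCF7 cells in estrogen-free medium were treated with compound for 24 h, then with 10 nM β-estradiol plus compound for a further 24 h. pS2 and GAPDH mRNA levels were measured by semiquantitative RT-PCR.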

The target is the same in experiment [4]. Put plainly: Inhibition of Set7/9 (unknown origin) expressed in Escherichia coli BL21 (DE3) by fluorogenic assay.
For another experiment, the system named is MCF7. Put plainly: Effect on ERalpha expression in human MCF7 cells at 10 to 100 uM after 48 hrs by immunoblotting analysis. In kind it is functional, cell-based. The procedure, abridged: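 MCF7 cells were treated with various concentrations for 48 h. Lysates were made in RIPA buffer with protease inhibitors, separated by SDS-PAGE, transferred to PVDF and immunoblotted for ERα with a rabbit polyclonal antibody. Detection was by chemiluminescence.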
On the technique in general: In western blotting, separated proteins are transferred to a membrane and probed.

Turning to `CC(=O)N1CCC(=C2c3ccccc3C=Cc3ccccc32)CC1`, the concentration for half-maximal inhibition (IC50) (commonly the point on the concentration scale where inhibition reaches its midpoint) in experiment [1] was over 100 µM.
Consider `CC/C(=C(\c1ccccc1)c1ccc(OCCN(C)C)cc1)c1ccccc1`, for which the inhibition result in experiment [2] and in experiment [3] was “Active” each time.
For `Cc1ccc(/C(=C\CN2CCCC2)c2ccccn2)cc1`, the inhibition entry in experiment [4] was “inactive”. Also, the result in the experiment with MCF7 was inactive.
With `O=C(c1ccc(F)cc1)C1CCN(CCn2c(=O)[nH]c3ccccc3c2=O)CC1`, in experiment [4], the inhibition result is “inactive”. The outcome in the experiment on MCF7 was inactive.
